Reference: ChEMBL document CHEMBL3813612, “Carolignans from the Aerial Parts of Euphorbia sikkimensis and Their Anti-HIV Activity” (J Nat Prod, 2016)

Key:
MT4 = experiment: Cytotoxicity against human MT4 cells assessed as reduction in cell viability after 3 days by CytoTox-Glo assay; type: cell-based; conditions: mt4, 72 h
Method in brief: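 MT4 cells were cultured with various compound concentrations for 3 days. Viability was read by the CytoTox-Glo assay following the manufacturer's protocol. CC50 is the concentration giving a 50% reduction in cell viability.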

[1] = test system: Human immunodeficiency virus 1; experiment: Antiviral activity against HIV1 NL4-3 infected in human MT4 cells assessed as reduction in viral replication measured on day 3 post infection by luciferase reporter gene assay; type: functional, organism-based
[2] = Selectivity index, ratio of CC50 for human MT4 cells to EC50 for HIV1 NL4-3 infected in human MT4 cells; type: toxicity, cell-based; conditions: read-out: Ratio CC50/EC50
[3] = Human immunodeficiency virus 1, NL4-3, MT4, 72 h

SMILES | CC50 (MT4) | EC50 [1, 3] | CC50 (MT4; 72 h) | selectivity ratio [2] | EC50 ([1]; mt4)
Cc1cn([C@H]2C[C@H](N=[N+]=[N-])[C@@H](CO)O2)c(=O)[nH]c1=O [ZIDOVUDINE] | > 0.1 µM |  |  |  | 
COc1cc(/C=C/C(=O)OCCCc2ccc(O[C@H](COC(=O)/C=C/c3ccc(O)c(OC)c3)[C@@H](OC)c3ccc(O)c(OC)c3)c(OC)c2)ccc1O (stereo in doubt; 1b) |  | 5.3 µM | 17 µM | 3.2 | 
COc1cc(/C=C/C(=O)OCCCc2ccc(O[C@H](COC(=O)/C=C/c3ccc(O)c(OC)c3)[C@@H](OC)c3ccc(O)c(OC)c3)c(OC)c2)ccc1O (stereo in doubt; 2a) |  |  |  |  | > 10 µM
CCOC(=O)/C=C/c1ccc(O)c(OC)c1 [ETHYL FERULATE] | > 10 µM | > 10 µM |  |  | 
COc1cc(/C=C/C(=O)O)ccc1O [FERULATE] | > 10 µM | > 10 µM |  |  | 
COc1cc(/C=C/C(=O)OCCCc2ccc(O[C@@H](COC(=O)/C=C/c3ccc(O)c(OC)c3)[C@H](OC)c3ccc(O)c(OC)c3)c(OC)c2)ccc1O (stereo in doubt; 1a) |  | 6.3 µM | 21 µM | 3.3 | 
